Data published in PubChem BioAssay AID652011 (Sanford-Burnham Center for Chemical Genomics, 2013).
Where “and” joins values, the source holds several entries; their conditions need not be identical. Equal values may be shown once.

target: Endothelial PAS domain-containing protein 1 (Homo sapiens) (UniProt Q99814); assay: HIF-1a and HIF-2a reporter inhibitors, SAR follow-up, cell-based, luminescence, MIAPaCa-2, 786-0, panel (AID 652011); conditions: MIAPaCa-2/PANC HIF reporter, luciferase luminescence, desferoxamine, overnight, HIF2a PANC, run 2; at 99 µM (top of the series)
Sequence (Q99814 whole entry, looked up, the tested form may be a part): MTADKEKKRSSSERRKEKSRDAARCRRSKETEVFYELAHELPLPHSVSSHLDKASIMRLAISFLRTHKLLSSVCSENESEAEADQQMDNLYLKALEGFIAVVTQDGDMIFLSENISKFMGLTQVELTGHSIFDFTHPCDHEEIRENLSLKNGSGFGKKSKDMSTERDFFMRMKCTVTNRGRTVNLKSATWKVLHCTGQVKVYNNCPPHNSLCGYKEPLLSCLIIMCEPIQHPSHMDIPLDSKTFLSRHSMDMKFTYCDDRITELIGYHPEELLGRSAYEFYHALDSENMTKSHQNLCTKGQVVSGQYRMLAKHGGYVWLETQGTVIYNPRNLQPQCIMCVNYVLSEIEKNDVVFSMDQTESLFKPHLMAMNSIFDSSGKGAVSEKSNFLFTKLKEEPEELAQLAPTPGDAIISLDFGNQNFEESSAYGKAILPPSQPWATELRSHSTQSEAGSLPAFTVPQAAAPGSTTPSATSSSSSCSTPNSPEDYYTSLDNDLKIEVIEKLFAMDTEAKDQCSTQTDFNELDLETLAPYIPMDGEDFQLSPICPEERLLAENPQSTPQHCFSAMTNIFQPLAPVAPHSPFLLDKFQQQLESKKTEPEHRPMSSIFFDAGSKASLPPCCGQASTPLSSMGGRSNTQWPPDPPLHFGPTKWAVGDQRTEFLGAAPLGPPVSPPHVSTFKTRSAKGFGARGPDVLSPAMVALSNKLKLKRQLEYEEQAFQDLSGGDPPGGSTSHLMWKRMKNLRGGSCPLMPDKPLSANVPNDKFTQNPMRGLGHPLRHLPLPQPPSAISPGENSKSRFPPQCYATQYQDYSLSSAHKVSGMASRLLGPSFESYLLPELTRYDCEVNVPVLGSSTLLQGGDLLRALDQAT
Method in brief: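 Also added: desferoxamine added before compound. Dosing: compounds from 10 mM and 0.3125 mM stocks, 1% DMSO final. Timing: overnight seeding and compound exposure, 37 °C, 5% CO2, 10-min detection. Detection: luciferase luminescence with One-Glo reagent.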

Structure (SMILES)	inhibition
CCOc1ccc(-c2noc(CCC(=O)NC)n2)cc1	112%
CC(C)c1ccc(-c2noc(CCC(=O)NC3CC3)n2)cc1	26.7%
COC(=O)CCc1nc(-c2ccc(C(C)(C)C)cc2)no1	128%
CNC(=O)CCc1nc(-c2ccccc2)no1	-73.5% and 30.8%
COc1ccccc1NC(=O)CCc1nc(-c2ccc(C(C)(C)C)cc2)no1	123%
CC(C)(C)c1ccc(-c2noc(CCC(=O)NC3CCC3)n2)cc1	90.3%
COc1cccc(NC(=O)CCc2nc(-c3ccc(C(C)(C)C)cc3)no2)c1	131%
CCN(CC)C(=O)CCc1nc(-c2ccc(C(C)(C)C)cc2)no1	76.8% and 78.5%
CCOc1ccccc1NC(=O)CCc1nc(-c2ccc(C(C)(C)C)cc2)no1	112%
CCNC(=O)CCc1nc(-c2c(Cl)cccc2Cl)no1	31.9%
O=C(CCc1nc(-c2ccccc2)no1)NC1CC1	56.6%
CCc1ccc(-c2noc(CCC(=O)NC)n2)cc1	-49.2%
CCC(C)NC(=O)CCc1nc(-c2ccccc2)no1 (stereo not given)	-3.82%
CC(C)(C)c1ccc(-c2noc(CCC(=O)N3CCOCC3)n2)cc1	32.4%
CCNC(=O)CCc1nc(-c2cccc(OC)c2)no1	-12.7%
CC(C)(C)c1ccc(-c2noc(CCC(=O)NC3CCCCC3)n2)cc1	104%
CNC(=O)CCc1nc(-c2ccc(C)cc2)no1	76.6%
CNC(=O)CCc1nc(-c2ccc(OC)cc2)no1	-21.8%
CC(C)(C)c1ccc(-c2noc(CCC(=O)Nc3cccnc3)n2)cc1	126%
CCC(C)NC(=O)CCc1nc(-c2ccc(C(C)C)cc2)no1 (stereo not given)	38.4%
CCCCc1ccc(-c2noc(CCC(=O)NC(C)(C)C)n2)cc1	89%
CCNC(=O)CCc1nc(-c2ccccc2)no1	13%
CNC(=O)CCc1nc(-c2ccc(Cl)cc2)no1	-17.8%
CC(C)(C)NC(=O)CCc1nc(-c2ccc(C(C)(C)C)cc2)no1	102%
CCCNC(=O)CCc1nc(-c2ccc(C(C)(C)C)cc2)no1	73%
CCNC(=O)CCc1nc(-c2ccc(CC)cc2)no1	-47%
CCNC(=O)CCc1nc(-c2ccc(OCC)cc2)no1	-15.1%
CC(C)(C)NC(=O)CCc1nc(-c2ccccc2)no1	-18.9%
CC(C)NC(=O)CCc1nc(-c2ccc(C(C)(C)C)cc2)no1	64.9%
CCNC(=O)CCc1nc(-c2cccc(F)c2)no1	-6.32%
